Here are results for 16 compounds from ChEMBL document CHEMBL5038579, “Structure-Guided Development of Potent Benzoylurea Inhibitors of BCL-XL and BCL-2” (J Med Chem, 2021).

Usually IC50 stands for the concentration at which inhibition is half-maximal. The low end stands for greater potency, the high end for weaker potency. As usually defined, the EC50 is the concentration needed to bring the measured effect to its halfway point.

A short description of assay [1]: Inhibition of GST tagged human/mouse chimeric MCL-1 using biotin-DLRPEIRIAQELRIZIGDEFNETYTRR as substrate incubated for 40 mins followed by substrate addition measured after 4 hrs by AlphaSCREEN assay.
The nature of assay [2]: Inhibition of GST tagged human BCL-XL deltaC25 using biotin-DLRPEIRIAQELRIZIGDEFNETYTRR as substrate […] measured after 4 hrs by AlphaSCREEN assay. On the technique in general: In Alpha technology, singlet oxygen from a donor bead excites a nearby acceptor bead.
Assay [3] can be described thus: Inhibition of GST tagged human/mouse chimeric MCL-1 by surface plasmon resonance assay.
Assay [4] in a line: Inhibition of human BCL-2 deltaC22 by surface plasmon resonance assay. Put shortly:
(§1)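 Biacore solution competition. Protein (10 nM) preincubated 2 h with compound (12.5−0.0001 μM, 10-step half-log series) in HEPES running buffer pH 7.4 with EDTA and 0.005% Tween 20. Injected over a CM5 chip carrying wild-type or inert mBIM BH3 peptide. IC₅₀ by nonlinear curve fit. GST tag removed from BCL-XL and MCL-1 before use.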
Background: In SPR one partner is held on a chip, and binding of the other changes the refractive index at the surface.

Assay [5] is described as follows: Inhibition of human BCL-W deltaC23 C29S/A128E mutant by surface plasmon resonance assay. An outline of the steps: as §1
A short description of assay [6]: Inhibition of GST tagged human BCL-XL deltaC25 by surface plasmon resonance assay.
Assay [7] can be described thus: Inhibition of mouse A1 deltaC20 P10K/C113S mutant by surface plasmon resonance assay. Put shortly: as §1
Assay [8] concerns MEF. Description: Cytotoxicity against wild type mouse embryonic fibroblast cells assessed as reduction in cell viability in presence of 1 % fetal calf serum measured after 24 hrs propidium iodide staining based flow cytometric analysis. The format is functional. An outline of the steps: (§2)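 MEFs (WT, MCL-1−/−, MCL-1−/−/BAX−/−/BAK−/−) seeded at 1 × 10⁴ cells/well in FMA medium with 1% FCS, 24 h before dosing. Four-point dilutions: 0.168−0.00005 μM for ABT-737, 25−3.13 μM for others; final DMSO 0.2%, duplicate wells, 24 h. Cells stained with PI, flow cytometry on 1000 events. PI-negative fraction normalized to DMSO vehicle; EC₅₀ by nonlinear regression, mean ± SEM of three experiments.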
(A flow cytometer gives signals particle by particle.)

Assay [9] deals with MEF. Description: Cytotoxicity against MCL deficient mouse embryonic fibroblast cells assessed as reduction in cell viability in presence of 1 % fetal calf serum measured after 24 hrs by propidium iodide staining based flow cytometric analysis. The format is functional. Put shortly: as §2
For assay [10], the system named is MEF. The assay can be described thus: Cytotoxicity against MCL-1/BAX/BAK deficient mouse embryonic fibroblast cells assessed as reduction in cell viability in presence of 1 % fetal calf serum measured after 24 hrs propidium iodide staining based flow cytometric analysis. The format is functional. Put shortly:
as §2

Assay [11] concerns MEF. Description: Cytotoxicity against MCL-1deficient MEF cells assessed as release of cytochrome c from mitochondria at 2.5 uM FACS analysis. The format is functional, Mus musculus. An outline of the steps: (§3)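 MEFs at 1.5 × 10⁵ cells/well in FMA medium with 1% FCS, 3 h rest, then compounds for 18 h (final DMSO 0.25%) beside a vehicle control. Cells permeabilized with 0.025% digitonin on ice for 5 min, then fixed in 1% paraformaldehyde. Stained with anti-cytochrome c (1:100) and a PE secondary in saponin buffer. FL2 read on 10 000 events for % cells with low cytochrome c. Four experiments; multiple unpaired t test (Holm−Sidak, α = 0.01).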

Assay [12] has as its system MEF. Description: Cytotoxicity against mouse embryonic fibroblast cells assessed as reduction in cell viability in presence of 10 % fetal calf serum measured after 24 hrs propidium iodide staining based flow cytometric analysis. The format is functional.
The test system of assay [13] is MEF. Description: Cytotoxicity against wild type MEF cells assessed as release of cytochrome c from mitochondria FACS analysis. The format is functional, cell-based. The note with it: Mus musculus. An outline of the steps:
as §3

Another assay relates to COLO 205. The assay can be described thus: Cytotoxicity against BCL-XL dependent human COLO205 cells assessed as reduction in cell viability measured after 48 hrs by CellTitre-Glo assay. The format is functional, cell-based. An outline of the steps: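 COLO205 cells (WT or BAK−/−/BAX−/−), kept in RPMI-1640 with 10% FCS, seeded at 3 × 10³ cells/well in medium with 10 or 1% FCS. Dosed one day later with six-point serial dilutions (0.0003−10 μM 1:8 for BH3 mimetics; 0.1−25 μM 1:3 for benzoylureas). Viability normalized to matched DMSO vehicle; EC₅₀ by curve fit.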

In assay [14] the test system is MEF. Description: Cytotoxicity against MCL-1/BAX/BAK deficient MEF cells assessed as release of cytochrome c from mitochondria by FACS analysis. The format is functional, cell-based. The settings on record: Mus musculus. Put shortly: as §3
The subject of assay [15] is MEF. The assay can be described thus: Cytotoxicity against MCL-1deficient MEF cells assessed as release of cytochrome c from mitochondria at 25 uM FACS analysis. The format is functional, Mus musculus. Put shortly:
as §3

The source made the active and inactive calls. The rule behind the calls is not given here.

Take `Cc1ccc(CN(C(=O)N[C@@H](CSCc2ccccc2)C(=O)O)C(=O)c2ccc(-c3ccccc3)cc2)cc1`: the IC50 turned out to be 7.7 µM in assay [1] and 0.51 µM in assay [2].

`Cc1ccc(CN(C(=O)N[C@@H](CS(=O)(=O)Cc2ccccc2)C(=O)O)C(=O)c2ccc3c(c2)CCN(Cc2ccccc2-c2ccc(Cl)cc2)C3)cc1`: the IC50 was > 12.5 µM in [3]; 0.066 µM in assay [4]; > 12.5 µM in assay [5]; 0.133 µM in [6]; 5.3 µM in assay [1]; 0.17 µM in assay [2]. In addition, the IC50 in [7] was > 12.5 µM.

In the case of `Cc1ccc(CN(C(=O)N[C@@H](CS(=O)(=O)CC23CC4CC(CC(C4)C2)C3)C(=O)O)C(=O)c2ccc(-c3ccccc3)cc2)cc1`, the IC50 in [3] is > 12.5 µM; in [4] it was 9.4 µM; in assay [5], > 12.5 µM; in [6] it was 0.42 µM; in [1], 6.1 µM; in assay [2], 0.19 µM. In addition, the IC50 in [7] amounted to 6.8 µM.

For the compound `COC(=O)[C@H](CSCc1ccccc1)NC(=O)N(Cc1ccc(C)cc1)C(=O)c1ccc(-c2ccccc2)cc1`, the IC50 in [1] and in assay [2] was > 100 µM in each case.

Regarding `Cc1ccc(CN(C(=O)N[C@@H](CSCc2ccccc2)C(=O)O)C(=O)c2ccc3c(c2)CCN(Cc2ccccc2-c2ccc(Cl)cc2)C3)cc1`, the IC50 in [3] was > 12.5 µM; in assay [4] it was 0.152 µM; in assay [5], 10 µM; in [6], 0.24 µM; in assay [1], 2 µM; in [2], 0.21 µM. This compound returned an IC50 in assay [7] of 4.6 µM.

As to `Cc1ccc(CN(C(=O)N[C@@H](CS(=O)(=O)Cc2ccccc2)C(=O)O)C(=O)c2ccc(-c3ccccc3)cc2)cc1`, the IC50 in assay [3] was > 12.5 µM; in [4] it was > 12.5 µM; in assay [5] it was > 12.5 µM; in assay [6], 1.8 µM; in assay [1], 11.6 µM; in assay [2], 0.59 µM. Besides, the IC50 in assay [7] is > 12.5 µM.

With `CN(C)CC[C@H](CSc1ccccc1)Nc1ccc(S(=O)(=O)NC(=O)c2ccc(N3CCN(Cc4ccccc4-c4ccc(Cl)cc4)CC3)cc2)cc1[N+](=O)[O-]` [ABT 737], the half-inhibitory concentration (IC50) in assay [3] is > 12.5 µM; in assay [4], < 0.00025 µM; in [5], 0.012 µM; in assay [6] it was < 0.00025 µM; in assay [1], 40 µM; in assay [2] it was 0.004 µM. In addition, the result with MEF [8] and in the assay on MEF [10] was inactive. Also, the EC50 in the assay on MEF [9] worked out at 0.013 µM. Further, in the assay with MEF [11], the Activity is >90%.

With `Cc1ccc(CN(C(=O)N[C@@H](CSCc2ccccc2)C(=O)O)C(=O)c2ccc(-c3cccc(-c4ccccc4-c4ccc(Cl)cc4)c3)cc2)cc1`, the figures for the IC50 in assay [1] and in [2] were 1.5 µM and 0.24 µM, respectively.

As for `Cc1ccc(CN(C(=O)NCCSCc2ccccc2)C(=O)c2ccc(-c3ccccc3)cc2)cc1`, the IC50 in [1] and in [2] was > 100 µM throughout.

For the compound `Cc1ccc(CN(C(=O)N[C@@H](CCCc2ccccc2)C(=O)O)C(=O)c2ccc(-c3ccccc3)cc2)cc1`, the IC50 in assay [1] was 8 µM; in assay [2] it was 1.09 µM.

In the case of `Cc1ccc(CN(C(=O)N[C@@H](CS(=O)(=O)CC23CC4CC(CC(C4)C2)C3)C(=O)O)C(=O)c2ccc3c(c2)CCN(Cc2ccccc2-c2ccc(Cl)cc2)C3)cc1`, the IC50 in [3] is > 12.5 µM; in [4] it was 0.107 µM; in assay [5], > 12.5 µM; in assay [6] it was 0.044 µM; in [1], 1.8 µM; in assay [2], 0.04 µM. In assay [7], this compound registered an IC50 of 5.9 µM.

With `Cc1ccc(CN(C(=O)N[C@@H](CS(=O)(=O)CC2CCCCC2)C(=O)O)C(=O)c2ccc3c(c2)CCN(Cc2ccccc2-c2ccc(Cl)cc2)C3)cc1`, the result in the assay on MEF [12], in the assay with MEF [13], in the assay with MEF [8], with COLO 205, with MEF [10] and with MEF [14] was inactive. In addition, the IC50 in assay [3] is > 12.5 µM; in assay [4], 0.018 µM; in [5] it was 6.8 µM; in [6] it was 0.041 µM; in assay [1], 1.8 µM; in assay [2], 0.04 µM. In assay [7], this compound registered an IC50 of 4.6 µM. The EC50 in the assay on MEF [9] came to 19.2 µM. Further, the Activity in the assay with MEF [15] came out at 30%.

Regarding `Cc1ccc(CN(C(=O)N[C@@H](COCc2ccccc2)C(=O)O)C(=O)c2ccc(-c3ccccc3)cc2)cc1`, the results for the IC50 in assay [1] and in [2] were 11.8 µM and 0.38 µM, respectively.

On to `CCCN(C(=O)N[C@@H](CSCc1ccccc1)C(=O)O)C(=O)c1ccc(-c2ccccc2)cc1`, for which the outcome in the assay with MEF [13], in the assay with MEF [14] and in the assay with MEF [15] (Mus musculus) was inactive. Moreover, in the assay with MEF [9], the EC50 is > 25 µM. Further, the concentration for half-maximal inhibition (IC50) in assay [1] was 28 µM; in [2] it was 31 µM.

Consider `CSC[C@H](NC(=O)N(Cc1ccc(C)cc1)C(=O)c1ccc(-c2ccccc2)cc1)C(=O)O`, for which the figures for the IC50 in assay [1] and in [2] were 44 µM and 13.1 µM, respectively.

For the compound `Cc1ccc(CN(C(=O)N[C@@H](CS(=O)(=O)CC2CCCCC2)C(=O)O)C(=O)c2ccc(-c3ccccc3)cc2)cc1`, the IC50 in [3] was > 12.5 µM; in [4], > 12.5 µM; in assay [5], > 12.5 µM; in assay [6] it was 0.62 µM; in assay [1], 10 µM; in assay [2], 0.46 µM. Moreover, the IC50 in [7] was > 12.5 µM.
